The results in this text go back to ChEMBL document CHEMBL4414584, “Targeting of Fumarate Hydratase from Mycobacterium tuberculosis Using Allosteric Inhibitors with a Dimeric-Binding Mode” (J Med Chem, 2019).

Assay [1] has as its system Mycobacterium tuberculosis. Put plainly: Inhibition of Mycobacterium tuberculosis fumarate hydratase expressed in Escherichia coli BL21(DE3) at 50 uM using fumaric acid as substrate preincubated for 5 mins followed by substrate addition incubated for 2 mins and measured at 24 secs interval for 10 mins by spectrometric method relative to control. In short, it runs like this: (§1)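 Coupled assay: Mtb fumarase (33.3 nM) with citrate synthase, malate dehydrogenase, acetyl-CoA (267 µM) and NAD+ (200 µM) in 250 mM Tris pH 8.0, 5 mM MgCl2. Ligand in DMSO pre-equilibrated 5 min at 25 °C, then fumaric acid added. A340 read every 24 s over 10 min. Slope corrected by no-substrate control and normalised to uninhibited control.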

Assay [2] deals with Mycobacterium tuberculosis. Put plainly: Antimycobacterial activity against Mycobacterium tuberculosis H37Rv assessed as reduction in bacterial growth incubated for 2 weeks in GAST-Fe media by 2-fold serial dilution method. It counts as functional. Conditions: for MIC: 336 h. The method in brief: (§2)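 H37Rv grown in the test medium to OD 0.2–0.4, diluted to OD 0.0002 and added 1:1 to a two-fold serial dilution series of compound. Plates incubated 37 °C for two weeks, then MIC determined.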

For assay [3], the system named is Mycobacterium tuberculosis. The assay is described as follows: Antimycobacterial activity against Mycobacterium tuberculosis H37Rv assessed as reduction in bacterial growth incubated for 2 week in 7H9/ADC media by 2-fold serial dilution method. It counts as functional. Conditions: for MIC: 336 h. In short, it runs like this: as §2
Assay [4] relates to Mycobacterium tuberculosis. Put plainly: Antimycobacterial activity against Mycobacterium tuberculosis H37Rv assessed as reduction in bacterial growth incubated for 2 weeks in 7H9/glucose media by 2-fold serial dilution method. It counts as functional. To be noted: for MIC: 336 h. The method in brief:
as §2

For assay [5], the system named is Mycobacterium tuberculosis. The assay is described as follows: Antimycobacterial activity against Mycobacterium tuberculosis H37Rv assessed as reduction in bacterial growth incubated for 2 weeks in 7H9/DPPC media by 2-fold serial dilution method. It counts as functional. Conditions: for MIC: 336 h. In short, it runs like this:
as §2

Assay [6] is described as follows: Inhibition of Mycobacterium tuberculosis fumarate hydratase expressed in Escherichia coli BL21(DE3) using fumaric acid as substrate preincubated for 5 mins followed by substrate addition incubated for 2 mins and measured at 24 secs interval for 10 mins by spectrometric method. In short, it runs like this:
as §1

Assay [7] deals with Mycobacterium tuberculosis. The assay is described as follows: Inhibition of Mycobacterium tuberculosis fumarate hydratase expressed in Escherichia coli BL21(DE3) at 100 to […] using fumaric acid as substrate preincubated for 5 mins followed by substrate addition incubated for 2 mins and measured at 24 secs interval for 10 mins by spectrometric method. The method in brief: as §1

Assay [8] has as its system Mycobacterium tuberculosis. Put plainly: Binding affinity to Mycobacterium tuberculosis fumarate hydratase expressed in Escherichia coli BL21(DE3) assessed as change in melting temperature at 5 mM by Sypro orange dye based differential scanning fluorimetry. Background: Differential scanning fluorimetry follows unfolding on heating by fluorescence.
Assay [9] can be described thus: Inhibition of N-terminal His6-tagged Mycobacterium tuberculosis fumarate hydratase expressed in Escherichia coli BL21(DE3) using fumaric acid as substrate preincubated for 10 mins followed by substrate addition and measured immediately by fluorescence-based HTS assay.
In assay [10] the test system is Mycobacterium tuberculosis. Put plainly: Antimycobacterial activity against Mycobacterium tuberculosis H37Rv assessed as growth inhibition at 250 uM supplemented with fresh medium containing compound for every 3 days for 7 days relative to control. It counts as functional.
Assay [11] has as its system Mycobacterium tuberculosis. The assay is described as follows: Binding affinity to Mycobacterium tuberculosis fumarate hydratase expressed in Escherichia coli BL21(DE3) assessed as change in melting temperature at 0.625 mM by Sypro orange dye based differential scanning fluorimetry.

Molecules are shown by their SMILES. ≈ marks a conversion by molar mass, not a printed value. Calls of active or inactive are those of the source. The calls are words filed in the database; no cut-off is given here.

The term inhibition denotes the percentage by which the read-out fell short of the control. The term MIC denotes the lowest concentration that inhibits growth of the organism. As usually defined, the IC50 is the concentration needed to halve the response being measured. The term ΔTm denotes the shift of the melting midpoint relative to a reference.

In assay [1], `COc1ccc(S(=O)(=O)N2CCCCCC2)cc1NC(=O)Cc1c[nH]c2ccccc12` registered an inhibition of 27%. Also, the MIC in [2] was above 100 µM; in assay [3] it was above 100 µM; in assay [4], 100 µM (≈ 44.2 µg/mL); in assay [5], 9.4 µM (≈ 4.15 µg/mL).

Take `COc1ccc(S(=O)(=O)N2CCc3cc(OC)c(OC)cc3C2)cc1NC(=O)Cc1n[nH]c(=O)c2ccccc12`: the IC50 in [6] is 3.4 µM. In addition, the outcome in assay [2], in assay [3], in assay [4] and in assay [5] was inactive.

`COc1ccc(S(=O)(=O)N2CCc3ccccc3C2)cc1NC(=O)Cc1n[nH]c(=O)c2ccccc12` gave an IC50 in [6] of 2.2 µM. The outcome in [2], in assay [3], in [4] and in [5] was inactive.

Consider `COc1ccc(S(=O)(=O)N2CCCCCCC2)cc1NC(=O)Cc1n[nH]c(=O)c2ccccc12`, for which the IC50 in [6] is 4 µM. For the same molecule, the MIC in assay [2] is above 100 µM; in assay [3], above 100 µM; in assay [4] it was 25 µM (≈ 12.1 µg/mL); in assay [5] it was 19 µM (≈ 9.21 µg/mL).

With `COc1ccc(C(=O)N2CCCCCC2)cc1NC(=O)Cc1n[nH]c(=O)c2ccccc12`, in [1], the inhibition turned out to be 14%.

As for `COc1ccc(S(=O)(=O)N2CCCCCC2)cc1N`, the inhibition result in [7] is “inactive”. Further, the ΔTm in [8] is -0.7 °C.

In assay [1], `O=C(Cc1nnc(O)c2ccccc12)Nc1cccc(S(=O)(=O)N2CCCCCC2)c1` showed an inhibition of 16%.

Take `COc1ccc(S(=O)(=O)N2CCCCCC2)cc1NC(C)=O`: the inhibition entry in assay [7] was “inactive”. Further, the ΔTm in [8] is -0.6 °C.

`CCOC(=O)Cc1nnc(O)c2ccccc12`: the inhibition entry in assay [7] was “inactive”. Further, in assay [8], the ΔTm is -0.6 °C.

In assay [6], `CNS(=O)(=O)c1ccc(OC)c(NC(=O)Cc2n[nH]c(=O)c3ccccc23)c1` gave an IC50 of 57 µM.

`COc1ccc(S(=O)(=O)N2CC3CC(C2)c2ccccc23)cc1NC(=O)Cc1n[nH]c(=O)c2ccccc12`: the inhibition in assay [1] came to 44%.

On to `CNS(=O)(=O)c1ccc(OC)c(NC(C)=O)c1`, for which the inhibition entry in [7] is “inactive”. The ΔTm in assay [8] is -0.4 °C.

In the case of `COc1ccc(S(=O)(=O)N2CCCCCC2)cc1NC(=O)Cc1ccncc1`, in [1], the inhibition was below 10%. Also, the result in assay [2], in [3], in [4] and in assay [5] was inactive.

For the molecule `COc1ccc(S(=O)(=O)N2CCN(C)CC2)cc1NC(=O)Cc1n[nH]c(=O)c2ccccc12`, the IC50 in [6] was 38 µM. For the same molecule, the outcome in assay [2], in assay [3], in [4] and in assay [5] was inactive.

In turn, `COc1ccc(S(=O)(=O)Nc2ccccc2)cc1NC(=O)Cc1n[nH]c(=O)c2ccccc12` returned an IC50 in assay [6] of 17 µM. The outcome in [2], in assay [3], in assay [4] and in assay [5] was inactive.

On to `COc1ccc2[nH]cc(CC(=O)Nc3cc(S(=O)(=O)N4CCCCCC4)ccc3OC)c2c1`, for which, in assay [1], the inhibition worked out at 38%. Also, the MIC in [2] was above 100 µM; in [3], above 100 µM; in assay [4] it was above 100 µM; in assay [5], 12.5 µM (≈ 5.89 µg/mL).

`COc1ccc(S(=O)(=O)NCc2ccccc2)cc1NC(=O)Cc1n[nH]c(=O)c2ccccc12` came in with an inhibition in assay [1] of 53%.

Turning to `COc1ccc(S(=O)(=O)N2CCSCC2)cc1NC(=O)Cc1n[nH]c(=O)c2ccccc12`, half-maximal inhibition in [6] (IC50) required 4.7 µM. Also, the result in [2], in assay [3], in assay [4] and in [5] was inactive.

As for `COc1ccc(S(=O)(=O)N2CCCCCC2)cc1NC(=O)Cn1cnc2ccccc21`, the inhibition in assay [1] is below 10%.

As for `O=C(O)Cc1nnc(O)c2ccccc12`, the inhibition result in assay [7] is “inactive”. Moreover, in assay [8], the ΔTm was -0.4 °C.

In turn, `COc1ccc(S(=O)(=O)N2CCS(=O)(=O)CC2)cc1NC(=O)Cc1n[nH]c(=O)c2ccccc12` showed an IC50 in assay [6] of 13 µM. Also, the result in [2], in assay [3], in [4] and in [5] was inactive.

The molecule `Cc1ccc(S(=O)(=O)N2CCCCCC2)cc1NC(=O)Cc1n[nH]c(=O)c2ccccc12` showed an inhibition in [1] below 10%.

As for `Nc1cccc(S(=O)(=O)N2CCCCCC2)c1`, in [7], the inhibition entry is “inactive”. Besides, the ΔTm in [8] is -1.2 °C.

`COc1ccc(S(=O)(=O)N2CCOCC2)cc1NC(=O)Cc1n[nH]c(=O)c2ccccc12`: the IC50 in assay [6] was 12 µM. Further, the result in assay [2], in assay [3], in assay [4] and in assay [5] was inactive.

`Nc1cc(S(=O)(=O)N2CCCCCC2)ccc1O`: the inhibition result in assay [7] is “inactive”. For the same molecule, the ΔTm in assay [8] is -1.6 °C.

In turn, `COc1ccc2c(c1)CCN(S(=O)(=O)c1ccc(OC)c(NC(=O)Cc3n[nH]c(=O)c4ccccc34)c1)CC2` yielded an IC50 in assay [6] of 0.67 µM. Moreover, the outcome in assay [2], in assay [3], in [4] and in assay [5] was inactive.

In assay [6], `COc1ccc(S(=O)(=O)N2CCc3ccccc3CC2)cc1NC(=O)Cc1n[nH]c(=O)c2ccccc12` yielded an IC50 of 0.67 µM. The result in assay [2], in [3], in [4] and in assay [5] was inactive.

Turning to `CC(=O)Nc1cccc(S(=O)(=O)N2CCCCCC2)c1`, the inhibition entry in assay [7] is “inactive”. Also, the ΔTm in assay [8] is -0.4 °C.

`COc1ccc(S(=O)(=O)N2CCCCCC2)cc1NC(=O)CCc1c[nH]c2ccccc12` came in with an inhibition in assay [1] of 12%. The MIC in assay [2] is above 100 µM; in [3], above 100 µM; in assay [4], 25 µM (≈ 11.4 µg/mL); in assay [5], 9.4 µM (≈ 4.28 µg/mL).

Turning to `COc1ccc(S(=O)(=O)N2CCCCCC2)cc1NC(=O)Cc1ccnc2ccccc12`, in assay [1], the inhibition is 86%. Besides, the midpoint of inhibition in assay [6], the IC50, lay at 4.1 µM. The result in assay [2], in assay [3], in assay [4] and in assay [5] was inactive.

With `COc1ccccc1NC(=O)Cc1n[nH]c(=O)c2ccccc12`, in assay [7], the inhibition entry was “inactive”. Further, the shift in melting temperature (ΔTm) in assay [8] is -0.4 °C.

`COc1ccc(S(=O)(=O)N2CCCCCC2)cc1NC(=O)Cc1nnc(O)c2ccccc12`: in [1], the inhibition was above 90%. Moreover, the IC50 in [6] amounted to 2 µM; in [9], 2.5 µM. Besides, the “growth inhibition (GI)” value in [10] amounted to 65%. Moreover, the ΔTm in [11] stood at 3.9 °C. Also, the MIC in assay [2], in [3], in [4] and in [5] was above 100 µM each time.

On to `COc1ccc(S(=O)(=O)N2CCCCCC2)cc1`, for which the inhibition result in [7] is “inactive”. Besides, in assay [8], the ΔTm was found to be 0.1 °C.

`COc1ccc(S(=O)(=O)N2CCCCC2)cc1NC(=O)Cc1n[nH]c(=O)c2ccccc12` came in with an IC50 in assay [6] of 4.4 µM. Moreover, the outcome in assay [2], in [3], in assay [4] and in [5] was inactive.

Regarding `COc1ccc(S(=O)(=O)N2CCCCCC2)cc1NC(=O)Cc1cccc2ccccc12`, in [1], the inhibition stood at 21%. Also, the result in assay [2], in assay [3], in [4] and in [5] was inactive.

For `COc1ccc(S(=O)(=O)N2CCCCCC2)cc1NC(=O)Cc1coc2ccccc12`, in assay [1], the inhibition is below 10%. In addition, the MIC in assay [2] was above 100 µM; in [3], above 100 µM; in [4], 9.4 µM (≈ 4.16 µg/mL); in [5], 6.3 µM (≈ 2.79 µg/mL).

The molecule `COc1ccc(S(=O)(=O)N2CCCCCC2)cc1NC(=O)Cc1noc2ccccc12` showed an inhibition in assay [1] below 10%.
